This is a sample that favours compounds with a hit; in the whole collection about 2.7% have one here.
SDO1 yeast rescue: sdo1-depleted yeast growth rescue; S. cerevisiae sdo1-depleted JHY4D growth rescue, OD600 30 h; stronger effect = higher value; pdr5 snq2 efflux-pump mutant strain; z-score at 10 µM; actives 0.21% (n = 140,000); AID 817;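 active means z-score above 3 at both the 24 hr and the 30 hr optical density reads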;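 further: z-score against mean and SD of all compound wells on the same plate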
Yeast life ext: extends the lifespan of yeast | actives 0.68% (n = 130,000) | inhibition of the nicotinamide effect, % at 10 µM | S. cerevisiae growth with nicotinamide, OD615; deaD strain in restrictive glucose medium;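 active means inhibition above a set limit, placed 3 SD over the median of all compounds, cut at about 26% in these data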;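 further: 0% = nicotinamide-treated wells and 100% = cells grown without nicotinamide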
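Material: Modified budding yeast, DeaD strain | Medium: Restrictive glucose medium | Probe or stimulus: 1.5 mM nicotinamide | Dosing: Single dose 10 µM compound, 0.25% DMSO | Times: 48 h at 30 °C | Technique: OD615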
RAM inhibit: inhibitors of the yeast RAM network; actives 1.8% (n = 190,000); AID 868; inhibition, % at 50 µM; S. cerevisiae dse1pr::URA3 reporter, 5-FOA growth OD615, 2 d; analog-sensitive cbk1-as2 kinase mutant strain;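 active means inhibition above a set limit, 3 SD over mean compound inhibition, cut at about 8.4% in these data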;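 further: 0% = DMSO-only wells with no growth and 100% = 10 µM 1-NA-PP1 full growth; inhibition rescues growth on 5-FOA so higher OD means more RAM inhibition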
Yeast growth inh: reduces growth of yeast BB579 in restrictive medium; S. cerevisiae BB579 growth, OD615, 48 h; inhibition, % at 10 µM; actives 0.51% (n = 140,000);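 active means inhibition above a set limit, 3 SD over the mean compound inhibition, cut at about 44% in these data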
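Material: Saccharomyces cerevisiae DeaD strain BB579, replicative lifespan model yeast; buffer or medium: CSMM-D restrictive synthetic medium containing dextrose (glucose); compound: 10 µM single dose, DMSO 0.25%; timing: 48 h compound exposure at 30 °C after 4 h preincubation; signal: turbidity as optical density at 615 nm; benchmarks: positive control amphotericin B 10 µg/mL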
* = called active by the depositor; . = no result given.

SMILES | SDO1 yeast rescue | Yeast life ext | RAM inhibit | Yeast growth inh
Brc1ccc(CSc2ccc3nnc(-c4cccnc4)n3n2)cc1 | . | . | 10.0* | .
CCOC(=O)c1c(Nc2ccc(Cl)cc2)sc(/C=C2\C=Nc3ccccc32)c1O | -0.34 | 1.2 | 9.3* | -54.2
CC1(C)CC2CC(C)(CN2C(=S)NC(=O)c2ccccc2Cl)C1 (stereo not drawn) | -1.29 | 28.8* | 1.3 | -37.2
CC(C)CCNC(=O)COC(=O)c1cc(Br)c(Br)s1 | . | . | 4.2 | .
O=c1[nH][nH]cc1C=Nc1ccccc1O | -1.41 | -14.0 | 2.1 | 50.3*
O=C(Nc1ccccc1)N1N=C(c2ccc(F)cc2)CC1c1ccc(F)cc1 (stereo not drawn) | -1.15 | 1.9 | 9.6* | -7.0
CC(=O)N1N=C(c2ccc(Cl)cc2)OC1(C)C | 1.98 | 23.4 | 0.5 | 48.3*
CC(=O)Nc1ccc(C(=O)OCC(=O)NCc2ccc(Cl)cc2)cc1 | . | . | 2.0 | .
CS(=O)(=O)N1CCc2cc(NC(=O)c3ccc(Cl)cc3Cl)ccc21 | . | . | 4.3 | .
CC(NC(=O)CSc1nc2ccc(N)cc2s1)c1ccccc1 (stereo not drawn) | . | . | -0.5 | .
CCCC(=O)N1CCN(c2ccc(NC(=O)c3cccs3)cc2)CC1 | . | . | 0.1 | .
CC(C)n1nc(C(=O)Oc2cccc(Cl)c2Cl)c2ccccc2c1=O | 0.73 | 34.7* | 2.4 | -32.3
CCOc1ccc(NC(=S)NNC(=O)c2ccc(Br)cc2)cc1 | . | . | 0.6 | .
Cc1ccc(S(=O)(=O)N(CC(=O)Nc2ccccc2C(=O)O)c2ccccc2C)cc1 | . | . | 8.7* | .
N#CCSc1nc2cc(C(=O)N3CCC(C(N)=O)CC3)ccc2c2nc3ccccc3n12 | -0.37 | -6.2 | 1.5 | 3.8
O=C(Nc1ccccc1C(=O)NCc1cccnc1)c1cccc([N+](=O)[O-])c1 | . | . | -0.1 | .
COc1cc(C(=O)Nc2cccc(-c3nc4cc(C)ccc4o3)c2)cc(OC)c1OC | -1.24 | 5.3 | 8.7* | -48.9
CCN1c2cccc3cccc(c23)S1(=O)=O | 0.81 | -21.2 | -0.2 | -56.5
COc1ccccc1NS(=O)(=O)c1cccc(C(=O)OCc2nc3ccccc3s2)c1 | -1.39 | 1.6 | 8.4* | -18.6
COCCCN1C(=O)c2[nH]nc(-c3ccccc3O)c2C1c1ccc(Cl)cc1 (stereo not drawn) | 1.17 | -8.7 | 1.9 | -52.9
CCOC(=O)c1c(C)[nH]c(C(=O)Cn2nnc(-c3ccccc3Cl)n2)c1C | -0.28 | 1.2 | 3.6 | -23.0
Clc1ccc(-c2nnc(COc3ncnc4ccccc34)o2)cc1 | . | . | -1.4 | .
C/C(=N\OC(=O)NC1CCCCC1)c1sc(-c2ccccc2)nc1C | -1.19 | -13.2 | 10.5* | -8.5
COc1ccc(/C=C2\SC(=S)N(CCCC(=O)NNC(=O)c3ccccc3O)C2=O)cc1 | . | . | 0.0 | .
CC(C)(O)C#Cc1ccc(CN2CCN(CCc3ccccc3)C(CCO)C2)s1 (stereo not drawn) | . | . | -0.5 | .
SMILES | SDO1 yeast rescue | Yeast life ext | RAM inhibit | Yeast growth inh
Cc1ccc(S(=O)(=O)C(C#N)=C2N(C)c3ccccc3N2C)cc1 | . | . | 0.2 | .
COc1ccc(-c2n[nH]c3c2C(c2ccc(OC)c(OC)c2)N(c2ccccc2)C3=O)cc1 (stereo not drawn) | -0.71 | 3.3 | 9.1* | -52.5
O=C(COc1cccnc1[N+](=O)[O-])NCc1ccco1 | . | . | 0.5 | .
CCOc1ccc(/C=N/OCC(=O)NC(c2ccccc2)c2ccccc2)cc1 | -1.15 | 6.8 | 10.5* | -31.3
O=[N+]([O-])c1ccccc1-c1ccc(/C=N/n2cnnc2)o1 | 0.66 | -6.1 | 0.2 | -14.7
O=C1/C(=C\c2ccc(Br)o2)SC(=Nc2ccccc2)N1c1ccccc1 | 0.2 | 8.1 | 11.0* | -63.7
O=S(=O)(c1ccccc1F)N1CCN(CC(O)c2ccccc2)CC1 (stereo not drawn) | . | . | 5.3 | .
CCCS(=O)(=O)c1c(S(=O)(=O)CCC)c2ccc(C(N)=O)cn2c1C(=O)c1ccc(F)cc1 | . | . | -0.5 | .
O=C(Cc1ccc(Cl)cc1)Nc1cccc(S(=O)(=O)Nc2ccccc2F)c1 | -0.58 | 0.5 | 7.9 | -24.6
Cc1ccc(NC(=O)CCC(=O)OCCCC(F)(F)C(F)(F)F)cc1 | -0.32 | -7.2 | -0.2 | -17.8
O=C1CCC(/C=C/c2ccccc2)=NN1Cc1ccc(F)cc1 | . | . | 2.9 | .
CC(=O)c1ccc(NC(=O)CCCN2C(=O)/C(=C/C(C)=C/c3ccccc3)SC2=S)cc1 | -0.28 | 1.6 | 10.4* | -25.1
COc1ccc(NC(=O)CCSc2ccc(C)cc2)cc1S(=O)(=O)Nc1ccccc1Cl | -0.68 | -3.0 | 8.8* | 12.3
CCN1C(=O)CSc2ccc(C(=O)NC3CCCCC3)cc21 | -1.27 | 0.2 | 8.7* | -27.4
O=C1/C(=C\c2ccc3c(c2)OCO3)CCC/C1=C/c1ccc2c(c1)OCO2 | -1.29 | -5.4 | 8.1 | -18.6
CCCOc1cccc(-c2nn(-c3ccccc3)cc2/C=C(\C#N)C(=O)NCCCn2ccnc2)c1 | -1 | -3.9 | -1.1 | -23.6
O=C(CSc1nc2cc(Cl)ccc2s1)NCc1ccc2c(c1)OCO2 | -0.89 | 7.4 | 10.5* | 7.2
CC1=C(C)/C(=N\OS(=O)(=O)c2ccccc2)C=CC1=O | -2.65 | -16.8 | -1.8 | 99.9*
CCOC(=O)c1cc(-c2ccc(Cl)cc2)nc2onc(C)c12 | -0.21 | -2.0 | 9.8* | -30.1
Cc1cc(C(=O)COC(=O)c2ccc[nH]c2=O)c(C)n1C1CC1 | -0.63 | 28.8* | 5.1 | -6.0
COc1cnc(-c2ccccc2)nc1Oc1ccc(Cl)cc1C | . | . | 5.6 | .
CC1CC2(CCCCC2)Nc2c1ccc1ccccc21 (stereo not drawn) | -1.14 | . | 9.4* | -49.0
CCCCCC1CC(CC(=O)NC(=S)Nc2ccc([N+](=O)[O-])cc2)C(=O)O1 (stereo not drawn) | -1.44 | . | 10.5* | -44.0
C=CCOc1cccc(C(=O)N2CCCC(CNS(=O)(=O)c3cccs3)C2)c1 (stereo not drawn) | . | . | 1.3 | .
CCOc1ccc(NCc2nc3ccccc3n2CCOc2ccccc2)cc1 | -0.87 | 41.8* | -0.1 | 48.3*
SMILES | SDO1 yeast rescue | Yeast life ext | RAM inhibit | Yeast growth inh
O=C(Nc1ccc(C(=O)O)cc1)/C(=C\c1ccc2c(c1)OCO2)NC(=O)c1ccccc1 | . | . | 9.2* | .
COc1ccc(NC(=O)CSc2nc3ccsc3c(=O)n2CCCCCC(=O)O)cc1 | . | . | 10.7* | .
CC(C)CC(NC(=O)c1ccc(Cl)cc1)C(=O)OCc1cc([N+](=O)[O-])cc2c1OCOC2 (stereo not drawn) | 0.09 | -4.8 | 1.5 | -17.1
CC1CCc2c(sc3nc(CN4CCOCC4)nc(Sc4ccccc4)c23)C1 (stereo not drawn) | -1.21 | -6.9 | -1.2 | 46.1*
O=C(c1cc(-c2cccs2)nc2ccccc12)N1CCN(c2ccccc2O)CC1 | . | . | 2.7 | .
Cc1ccc(C(=O)N2CCc3ccccc32)o1 | 0.5 | 0.5 | 0.8 | -13.9
Cc1ccc(C(=O)NC(=S)NCC2CCCO2)cc1 (stereo not drawn) | -0.42 | 31.9* | 0.3 | -33.4
COc1ccc(C2NC(=O)NC(c3ccccc3)=C2c2nc3ccccc3s2)cc1 (stereo not drawn) | -0.53 | -7.3 | 8.7* | -40.9

High-throughput results as filed in PubChem BioAssay.
